Out of some 330,000 compounds screened, about 55 (0.02%) were called active. The entries come from a sample that favours actives as a whole. Unmarked numbers belong to inactive results.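 How the source made its calls: active means highest replicate inhibition of at least 40%; inactive means the rest.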
Target: Golgi-associated PDZ and coiled-coil motif-containing protein (Homo sapiens) (UniProt Q9HD26)
Assay: CAL PDZ peptide-binding inhibitors, primary screen, biochemical, fluorescence polarization, Cer-tagged CAL PDZ, HTS (AID 504414);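 further: plate controls were DMSO neutral control wells for no effect and unlabeled competitor peptide control wells for full effect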
Details: purified CAL PDZ, TMR-peptide fluorescence polarization, 1 h; at 20 µM; hits give high values
Method in brief: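 material = purified tagged CAL PDZ domain construct (CerCALP) | buffer or medium = sodium phosphate/NaCl buffer pH 7.4 with TCEP, IgG, Thesit | reagent = TMR-labelled reporter peptide T*-PRC34 bound in PDZ groove | incubation = 1 h room-temperature incubation prior to read | measured by = fluorescence polarization (mP) | evaluation = percent inhibition from loss of millipolarization | control set = unlabelled peptide and DMSO controls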

| Compound | inhibition |
| --- | --- |
| Clc1c(OCCCn2ccnc2)ccc2ccccc12 | -0.854% |
| Cc1ccccc1N1C(=O)C2ON(c3ccccc3)C(c3ccncc3)C2C1=O (stereo unspecified) | -1.2% |
| CCN(CC)C(=O)CS(=O)CC(=O)Nc1cc(OCCOC)c(Cl)cc1Cl (stereo unspecified) | -0.37% |
| Cc1cccc(OCCNC(=S)NC(=O)c2cccnc2)c1 | -1.24% |
| C=CCOc1c2ccc(C(=O)N(CC)c3ccc(OC)cc3)cc2nn1C | -0.978% |
| NC1=NC(=O)C(Cc2cccc(Cl)c2Cl)S1 (stereo unspecified) | 1.03% |
| O=C(O)c1ccc(-n2nc(-c3ccccc3)c3ccccc3c2=O)cc1 | -0.73% |
| Cn1cc(CCC(=O)N2CCCC(C(=O)c3ccc(C(C)(C)C)cc3)C2)cn1 (stereo unspecified) | -1.53% |
| COc1cc(-c2nc(S(=O)(=O)c3ccc(Cl)cc3)c(N(C)C)o2)cc(OC)c1OC | -0.274% |
| CCc1ccc(OCC(=O)OC(C)C(=O)NC2CC2)cc1 (stereo unspecified) | -0.543% |
| CC1CCCN(C(=O)Cn2c(=O)oc3ccccc32)C1 (stereo unspecified) | 0.481% |
| COc1cc(NC(=O)c2cccs2)ccc1NC(=O)c1ccccc1Cl | 52% (active) |
| COc1ccc(CCN(C)C(=O)C23CC4CC(CC(Cl)(C4)C2)C3)cc1OC | -1.39% |
| COc1ccccc1N1CCN(CC(=O)NCCc2ccc(S(N)(=O)=O)cc2)CC1 | 1.11% |
| O=C(NCc1ccc2c(c1)OCO2)c1cc([N+](=O)[O-])ccc1N1CCOCC1 | -1.53% |
| CCOc1ccc(OCC(=O)OC(C)C(=O)NC2CCCCC2C)cc1 (stereo unspecified) | -1.17% |
| O=C(/C=C/Nc1ccc(S(=O)(=O)Nc2cnc3ccccc3n2)cc1)c1cccnc1 | -1.99% |
| COc1cc2ccccc2cc1C(=O)Nc1ccc(NC(=O)c2cccs2)cc1 | -1.38% |
| O=S(=O)(NC1CCCCC1N1CCC(O)CC1)c1ccc(Cl)cc1 (stereo unspecified) | -0.646% |
| COC(C(=O)Nc1ccc(S(=O)(=O)Nc2ccc(C)c(C)c2)cc1)c1ccccc1 (stereo unspecified) | -3.38% |
| CCc1cccc(NC(=S)N(CCN(C)C)C2CCN(C(C)C)CC2)c1 | -0.435% |
| CCn1c(SCCC(C)C)nnc1-c1c[nH]c2ccccc12 | 0.439% |
| CCN(C(=O)COC(=O)/C=C/c1nc2ccccc2s1)C1CCS(=O)(=O)C1 (stereo unspecified) | 0.0609% |

| Compound | inhibition |
| --- | --- |
| Cc1ccn2c(c1)nc(=O)c1cc(S(=O)(=O)N3CCC(C)CC3)ccc12 | -0.295% |
| COc1ccc2c(c1)c(=Cc1ccc(N(C)C)cc1)c1cc(-c3ccccc3)[n+](C)n12 | 32% |
| Cc1ccoc1C(=O)Nc1cccc(Oc2ccccc2)c1 | -1.61% |
| CCCCC(CC)CNCc1cccn1CCN1CCOCC1 (stereo unspecified) | 0.235% |
| CC(CN1CCCCC1)c1ccccc1 (stereo unspecified) | -0.367% |
| CC(C)(C)C(=O)Nc1ccc(-c2cn3cccnc3n2)cc1 | -1.11% |
| Cc1c[n+]([O-])ccc1[N+](=O)[O-] | 0.378% |
| Cc1nc(-c2ccccc2)sc1-c1nnc(C2CC2)o1 | -0.361% |
| O=C(C1CCCO1)N1CCN(S(=O)(=O)c2ccc(Br)cc2)CC1 (stereo unspecified) | -0.919% |
| COc1ccc(N(CC(=O)N2CCOCC2)S(=O)(=O)c2ccccc2)cc1Cl | -0.969% |
| CC(=O)Nc1ccc(-c2cn3cccnc3n2)cc1 | -1.06% |
| COC(=O)c1sc(N2CCN(Cc3ccccc3)CC2)nc1N | -1.78% |
| COCCN(C(=S)Nc1ccccc1OC)C1CCN(C(C)C)CC1 | 61.8% (active) |
| Cc1ccc(NC(=O)CN2C(=O)NC(C)(c3ccc(Cl)cc3)C2=O)c(Br)c1 (stereo unspecified) | -4.23% |
| O=C(OCC(=O)N1CCCCCC1)c1ccc(Br)c(S(=O)(=O)N2CCOCC2)c1 | 0.404% |
| CC(=O)c1nc(N2C(=O)C3CC=C(C)CC3C2=O)sc1C (stereo unspecified) | -0.266% |
| COc1ccc(CNC(=O)CSc2n[nH]c(N)n2)cc1OC | -2.17% |
| CN(CCO)S(=O)(=O)c1ccc2c(c1)C(=O)c1cc(S(=O)(=O)N(C)CCO)ccc1-2 | -0.349% |
| CC1C(=O)NC(=O)C1c1ccccc1 (stereo unspecified) | -1.12% |
| Cc1ccccc1NC(=O)CCOc1ccccc1 | -0.379% |
| Cc1cccc(N2Cc3ccccc3C2=NC(=O)c2ccc(Cl)nc2)c1 | -3% |
| C=CC(COCc1ccccc1)N(Cc1ccccc1)S(=O)(=O)c1ccccc1Br (stereo unspecified) | 0.0215% |
| Cc1ccc(C(=O)O)c(NC=O)c1OCc1ccccc1 | -0.888% |

| Compound | inhibition |
| --- | --- |
| COc1ccc(/C=C/C(=O)NC(=S)N2CCCC(C(N)=O)C2)cc1 (stereo unspecified) | -0.891% |
| COc1ccc(-n2nc(C(=O)NCC(=O)N3CCC(C(N)=O)CC3)c3ccccc3c2=O)cc1OC | 0.6% |
| COc1ccccc1NC(=S)N1CCN(C(c2ccccc2)c2ccccc2)CC1 | 0.312% |
| C=CCOC(=O)N1CCC2CC1c1cc(-c3ccc(OC)cc3)ccc12 (stereo unspecified) | -0.353% |
| COc1ccc(-n2c(O)c(C=NCC(c3ccco3)N3CCCC3)c3ccccc3c2=O)cc1OC (stereo unspecified) | -2.24% |
| CCOc1cc(/C=N/NC(=O)c2ccc(CSc3nncn3C)cc2)ccc1OCC(=O)N1CCOCC1 | -3.73% |
| CCCCCCCCCCOC(=O)C[N+](C)(C)CC1CCCCC1O (stereo unspecified) | -1.83% |
| O=C1CSc2ccc(S(=O)(=O)NCc3ccccc3)cc2N1 | -0.383% |
| COc1ccc(-c2cc(C(=O)N(C)CC(=O)Nc3ccccc3Cl)c3ccccc3n2)cc1OC | -0.623% |
| O=S(=O)(c1ccc(Cl)cc1)N1CCCN(c2ccc(C(F)(F)F)cn2)CC1 | -1.87% |
| C=C(C)CNC(=O)c1ccc(OC2CCN(C(=O)COC)CC2)cc1 | -0.166% |
| CCn1nc(C(=O)Nc2ccc(N3CCOCC3)cc2)c2ccccc2c1=O | -1.35% |
| CC(C)CCN1CCN=C1N(C)C | -2.49% |
| CCN(CC)S(=O)(=O)c1cccc(-c2n[nH]c(=S)n2/N=C/c2ccc(C(=O)OC)cc2)c1 | -1.46% |
| S=c1[nH]cc(-c2ccc(Cl)cc2)n1-c1ccccc1 | -1.13% |
| C#CCN1CC(C)/C(=N/O)CC1C (stereo unspecified) | -0.192% |
| O=C(COc1coc(CN2CCN(c3ccccc3)CC2)cc1=O)N1CCc2ccccc21 | -0.986% |
| COC(=O)c1cc(NC2c3ccccc3C(=O)N2c2ccc(Cl)cn2)cc(C(=O)OC)c1 (stereo unspecified) | 1.56% |
| Cc1onc(-c2c(F)cccc2Cl)c1C(=O)N(C)CC(=O)Nc1cccc(F)c1 | -1.86% |
| Cc1ccc(C(=O)NNC(=O)OC(C)(C)C)c(Cl)c1 | -1.58% |
| CCc1ccc(C(=O)C(C)OC(=O)CN2C(=O)NC3(CCCC3)C2=O)cc1 (stereo unspecified) | -0.0354% |
| O=C(Nc1ccc(F)c([N+](=O)[O-])c1)C1CCCO1 (stereo unspecified) | 0.3% |
| Cc1cc(C)c(C#N)c(Nc2cccc(Br)c2)n1 | -0.811% |

| Compound | inhibition |
| --- | --- |
| CN(C)C(=O)CCc1ccc2c3c([nH]c2c1)[C@]1(C)[C@@H](C(=O)N2CCCCC2)C[C@H](CC(=O)NCCC2=CCCCC2)C(=O)N1CC3 | -0.602% |
| CCCCCC(=O)Nc1ccc(-c2cn3cccnc3n2)cc1 | 177% (active) |
| COc1ccc(/C=N/N=C/c2c[nH]c(=O)c(C#N)c2Nc2ccccc2)cc1 | -5.96% |
| C[C@@H]1C(c2ccc(F)cc2)=NN(c2ccc(Br)cc2)[C@H]1C(=O)N1CCOC1=O | -0.314% |
| CSc1ccc(Cl)c(C(=O)OCC(=O)N2CC(C)OC(C)C2)c1 (stereo unspecified) | 1.25% |
| COc1ccc(N2CCN(C(=O)c3ccc(N4CCCCS4(=O)=O)cc3)CC2)cc1 | -1.77% |
| O=C1COc2c1ccc(O)c2O | -0.377% |
| CCCCCCCCNS(=O)(=O)CCNC1CCCCC1 | -1.06% |
| CCC(C(=O)NC1CCCCC1)N(C(=O)c1snc(C(N)=O)c1N)c1ccc(OC)cc1OC (stereo unspecified) | -1.96% |
| Nn1c(SCc2ccccc2)nnc1C1CCCCC1 | -0.356% |
| CN(CC(O)COc1ccc(S(=O)(=O)N2CCOCC2)cc1Cl)C1CCCCC1 (stereo unspecified) | -0.337% |
| CCN(CC)CCN1C(=O)C2C(C(=O)Nc3ccc(Br)cc3)C3C=CC2(O3)C1C(=O)NC1CCCCC1 (stereo unspecified) | 0.206% |
| COc1ccccc1N(CC(=O)Nc1c(C)n(C)n(-c2ccccc2)c1=O)S(=O)(=O)c1ccccc1 | 0.495% |
| COc1ccccc1CNC(=O)CNC(=O)c1cn(-c2ccccc2OC)c(=O)c2ccccc12 | -0.592% |
| Cc1ccnc(NC(=O)C2CCN(S(=O)(=O)c3c(C)c(C)cc(C)c3C)CC2)c1 | -2.34% |
| Cc1ccc(S(=O)(=O)N2CCN(C)CC2)cc1C(=O)NC1CCCCC1 | -0.886% |
| COc1ccccc1C(=O)COC(=O)CNS(=O)(=O)c1ccc(NC(C)=O)cc1 | -3.17% |
| CN1/C(=c2/s/c(=C3/C(=O)N(c4ccccc4)NC3=Nc3ccccc3)n(C)c2=O)C(C)(C)c2ccccc21 | 0.46% |
| CCOc1ccccc1-n1c(SCC(=O)N2CCCC2)nnc1-c1ccoc1C | -1.83% |
| COc1ccccc1-n1ccnc(SCC(=O)NC2CCCCC2)c1=O | -0.307% |
| Cc1nc(C)c2c(c1C(F)(F)F)-c1ccccc1C2(F)F | -1.33% |
| CC(=O)c1c(C)[nH]c(C(=O)Nc2cc(S(=O)(=O)N(C)C)ccc2C)c1C | -0.89% |

— PubChem BioAssay AID504414 (Broad Institute, 2011)
